“Also recorded” adds a separate entry of the source.
Columns and labels:
Syk-EGFP = Syk-EGFP (Mus musculus, UniProt P48025); test: In vitro kinase assay, immobilized Syk-EGFP, ELISA-based fluorescence detection; assay type: biochemical; details: for rate of phosphorylation compared with other substrates: Syk-EGFP 6 nM, each substrate 4 μM, 5 mM MnCl2, HEPES pH 7.2 (Fig. 2b)
Procedure, shortened: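 Syk-EGFP immunoprecipitated from lysates of DT40 chicken B cells on anti-GFP beads. Bead-bound kinase (6 nM in the 4 μM substrate comparison) was mixed with peptide (4 μM, or a concentration range) in 500 μM ATP, 5 mM MnCl2, HEPES pH 7.2. Timed aliquots were EDTA-quenched. Neutravidin-captured peptide was probed with 4G10 anti-phosphotyrosine and HRP secondary, then read by Amplex Red (ex 532/em 590 nm). Initial velocities were fitted to a sigmoidal curve; three replicates.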

Syk [1] = target: T1, Syk (Homo sapiens, UniProt P43405); details: cited from earlier work
[2] = tested on: peripheral T-cell lymphoma cells; details: cells with elevated Syk Y525/Y526 phosphorylation; ref [8]; cited from earlier work
kinases = details: binding affinity for kinases; ref [30]; cited from earlier work
DG75 cells = test: Cell toxicity in DG75 cells; assay type: cell-based; details: high concentrations, in the presence of BCR activation and oxidative stress; loss of tubulin and Syk immunoblot signal
Syk [3] = target: T1, Syk; test: Western blot of Syk tyrosine phosphorylation in inhibitor-treated DG75 cells; assay type: cell-based; details: anti-IgM 5 μg/mL + H2O2 1 mM
Syk Y525/526 = test: Western blot of Syk Y525/526 phosphorylation in primary splenic B cells; assay type: cell-based; details: mouse primary splenic B cells, anti-IgM F(ab′)2
Procedure, shortened: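 Mouse splenic B cells enriched by panning, at 5 × 10^6 cells/mL, pre-treated with tyrosine kinase inhibitor or DMSO vehicle. SAStide biosensor peptide (25 μM) added 15 min before anti-IgM F(ab′)2 (5 μg/mL); harvested 0, 5, 10, 15 min after. Immunoblot: 5% goat serum block 1 h; primary antibodies 1:1,000, 1 h at room temperature; HRP secondary, ECL detection.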

[4] = tested on: acute myelogenous leukemia; details: ref [34]; cited from earlier work
non-Hodgkins lymphomas = details: ongoing trial, very small cohort; ref [29]; cited from earlier work
rheumatoid arthritis = details: vs placebo; ref [32]; cited from earlier work
allergic rhinitis = details: delivered intranasally; ref [31]; cited from earlier work
[5] = 500 μM ATP, average of three replicate experiments
[6] = different enzyme preparation and ATP concentration from this paper, ref [13b]

Chain of Syk-EGFP (P48025 whole entry): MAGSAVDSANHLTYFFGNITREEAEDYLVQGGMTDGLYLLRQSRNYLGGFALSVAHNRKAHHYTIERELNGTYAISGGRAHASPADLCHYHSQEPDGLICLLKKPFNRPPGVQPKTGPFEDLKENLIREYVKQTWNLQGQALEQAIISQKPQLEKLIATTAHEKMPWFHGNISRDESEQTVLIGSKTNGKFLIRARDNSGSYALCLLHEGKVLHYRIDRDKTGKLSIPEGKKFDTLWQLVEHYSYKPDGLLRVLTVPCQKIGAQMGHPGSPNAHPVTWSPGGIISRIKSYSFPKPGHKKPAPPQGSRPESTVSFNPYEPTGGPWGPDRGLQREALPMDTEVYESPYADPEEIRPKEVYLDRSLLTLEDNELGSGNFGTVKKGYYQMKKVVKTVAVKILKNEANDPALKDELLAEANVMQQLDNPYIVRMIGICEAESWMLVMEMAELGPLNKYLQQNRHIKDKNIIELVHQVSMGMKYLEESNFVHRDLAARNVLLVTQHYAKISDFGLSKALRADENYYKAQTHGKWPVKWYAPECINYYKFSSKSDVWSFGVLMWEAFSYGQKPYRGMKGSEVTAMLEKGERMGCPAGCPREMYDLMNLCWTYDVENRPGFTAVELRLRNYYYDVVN

## GGEDPDYEWPSAGGKbGG [Phage]
Syk-EGFP; [5]
  rate of phosphorylation compared with other substrates: more efficiently phosphorylated
Syk [1]; phage display peptide, Syk, ref [13d]
  substrate inhibition at higher concentrations: greater than 20 μM

## COc1cc(Nc2ncc(F)c(Nc3ccc4c(n3)NC(=O)C(C)(C)O4)n2)cc(OC)c1OC [R406]
[2]
  apoptosis and proliferation: induces apoptosis and blocks proliferation
kinases
  kinase selectivity: one of the least selective kinase inhibitors evaluated

## GGDEEDYEEPDEPGGKbGG [SAStide]
Syk-EGFP; SAStide at a range of concentrations, immunoprecipitated Syk-EGFP, 500 μM ATP, 5 mM MnCl2, HEPES pH 7.2, sigmoidal fit, three replicate experiments
  Vmax: 11 ± 1 pmol/min
Syk-EGFP; [5]
  rate of phosphorylation compared with other substrates: phosphorylated more rapidly than the previously reported Syktide sequence, but not as rapidly as the phage display-derived sequence; also recorded: phosphorylated more efficiently than the parent Syktide
Syk-EGFP; concentrations up to 100 μM, immunoprecipitated Syk-EGFP
  substrate inhibition: no substrate inhibition at concentrations up to 100 μM
Syk-EGFP; read-out: Khalf (substrate concentration at half of Vmax in a sigmoidal curve, analogous to Km), SAStide at a range of concentrations, immunoprecipitated Syk-EGFP, 500 μM ATP, 5 mM MnCl2, HEPES pH 7.2, sigmoidal fit, average of three replicate experiments
  Km: 86 ± 10 µM

## Oc1cc(O)cc(/C=C/c2ccc(O)c(O)c2)c1 [piceatannol, 3,4,3′,5′-tetrahydroxy-trans-stilbene]
DG75 cells
  toxicity to DG75 cells: toxic to DG75 cells
Syk [3]
  level of Syk tyrosine phosphorylation (Western blot): reduction in the level of Syk tyrosine phosphorylation
Syk Y525/526
  Y525/526 phosphorylation in the presence of inhibitor (Western blot): Y525/526 remained phosphorylated

## GGEDDEYEEVGGKbGG [Syktide]
Syk [1]; [6]
  Km: 3 µM
  kcat: 1.04 s⁻¹

## Cc1nc(Nc2ncc(C(=O)Nc3c(C)cccc3Cl)s2)cc(N2CCN(CCO)CC2)n1 [dasatinib]
Syk [3]
  level of Syk tyrosine phosphorylation (Western blot): reduction in the level of Syk tyrosine phosphorylation
Syk Y525/526
  Y525/526 phosphorylation in the presence of inhibitor (Western blot): Y525/526 remained phosphorylated

## gemtuzumab ozogamicin: therapeutic antibody conjugated to a toxin
[4]
  response in relation to lower Syk expression: lack of response

## COc1cc(Nc2ncc(F)c(Nc3ccc4c(n3)N(COP(=O)(O)O)C(=O)C(C)(C)O4)n2)cc(OC)c1OC [fostamatinib]
non-Hodgkins lymphomas
  response by lymphoma subtype: slightly better response in chronic lymphocytic leukemia than the other types
  response rates: response rates were low overall
Rheumatoid arthritis
  benefit in rheumatoid arthritis, patients receiving methotrexate: significant benefit (over placebo)

## Oc1cccc(Nc2ncc(F)c(Nc3cccc(O)c3)n2)c1 [R112]
Allergic rhinitis
  relief of allergic rhinitis symptoms: effective for relieving allergic rhinitis symptoms

From article PMC3545090 (Biochemistry, 2012)
